Active and inactive are the calls of the source. The rule behind the calls is not given here.

In series [1] the test system is Leishmania donovani. Briefly: Antileishmanial activity against Leishmania donovani MHOM/IN/80/Dd8 promastigotes infected in BALB/c mouse assessed as reduction in parasite load in liver at 25 mg/kg, ip administered once daily for 5 days measured 7 days post dose by giemsa staining-based assay relative to control. Details: scale not given: the % may be the effect or the level left. It counts as functional. In a few lines:
(§1)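 Hamster-passaged strain was transformed to promastigotes. Stationary-phase cells (2 × 10^7 in 0.2 mL PBS) were injected into the tail vein of BALB/c mice. From day 15 post-infection, mice received compound ip in 8% DMSO in PBS for 5 consecutive days, 5 mice per group. Mice were killed day 7 post-treatment. Liver and spleen burden was read from Giemsa-stained stamp smears as LDU.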

Series [2] relates to Leishmania donovani. Briefly: Antileishmanial activity against Leishmania donovani MHOM/IN/80/Dd8 promastigotes infected in BALB/c mouse assessed as reduction in parasite load in spleen at 100 mg/kg, ip administered once daily for 5 days measured 7 days post dose by giemsa staining-based assay relative to control. Type of series: functional. Also on record: scale not given: the % may be the effect or the level left. In a few lines: as §1

Series [3] has as its system Leishmania donovani. Briefly: Antileishmanial activity against Leishmania donovani MHOM/IN/80/Dd8 amastigotes harboring luciferase reporter gene infected in mouse J774 cells assessed as stimulation of host immunity by measuring change in TNFalpha level at 50 uM after 48 hrs by ELISA. Type of series: functional, organism-based. In a few lines:
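Infected J774 macrophages (24 h infection) were treated with 50 μM compound for 48 h. Culture supernatants were assayed by ELISA for TNF-α and IL-12 (Th1) and for TGF-β and IL-10 (Th2), compared with infected untreated cells.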

In series [4] the test system is Leishmania donovani. Briefly: Induction of plasma membrane permeabilization in Leishmania donovani MHOM/IN/80/Dd8 promastigotes assessed as non specific pore formation at MIC measured after 4 hrs by sytox green dye based flow cytometry. It counts as functional, organism-based.
In series [5] the test system is Leishmania donovani. Briefly: Induction of apoptosis in Leishmania donovani MHOM/IN/80/Dd8 promastigotes assessed as late apoptotic cells at 50 uM measured after 12 hrs by Annexin V-FITC/propidium iodide staining based assay (reference value: 0.46%). It counts as functional.
Series [6] has as its system Leishmania donovani. Briefly: Induction of apoptosis in Leishmania donovani MHOM/IN/80/Dd8 promastigotes assessed as early apoptotic cells at 50 uM measured after 48 hrs by Annexin V-FITC/propidium iodide staining based assay (reference value: 6.91%). Type of series: functional.
In series [7] the test system is Leishmania donovani. Briefly: Induction of apoptosis in Leishmania donovani MHOM/IN/80/Dd8 promastigotes assessed as late apoptotic cells at 50 uM measured after 48 hrs by Annexin V-FITC/propidium iodide staining based assay (reference value: 0.46%). It counts as functional.
Series [8] concerns Leishmania donovani. Briefly: Induction of apoptosis in Leishmania donovani MHOM/IN/80/Dd8 promastigotes assessed as DNA fragmentation at 50 uM after 48 hrs by TUNEL staining-based confocal microscopic analysis. Type of series: functional, organism-based. In a few lines:
(§2)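 Log-phase promastigotes (1 × 10^5) were treated with 50 μM compound or 0.1% DMSO vehicle for 48 h. DNA fragmentation was labelled with an APO-BrdU TUNEL kit with PI counterstain. Cells were imaged by phase-contrast and fluorescence microscopy.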

For series [9], the system named is Leishmania donovani. Briefly: Induction of apoptosis in Leishmania donovani MHOM/IN/80/Dd8 promastigotes assessed as DNA fragmentation at 50 uM after 48 hrs by TUNEL staining-based fluorescence assay. It counts as functional, organism-based. The essentials:
as §2

Series [10] has as its system Leishmania donovani. Briefly: Induction of morphological changes in Leishmania donovani MHOM/IN/80/Dd8 promastigotes assessed as appearance of round shape parasite at 50 uM after 48 hrs by bright field microscopic analysis. It counts as functional, organism-based.
The test system of series [11] is Leishmania donovani. Briefly: Induction of apoptosis in Leishmania donovani MHOM/IN/80/Dd8 promastigotes assessed as increase in meta-caspase activity at 50 uM using BOC-GRR-AMC as substrate preincubated for 1 hr followed by substrate addition and measured after 2 hrs in presence of caspase inhibitor zVAD-fmk by fluorometric assay. Type of series: functional, organism-based. The essentials:
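Log-phase promastigotes were pretreated for 1 h with antipain (1 μM) or zVAD-fmk (100 μM), then exposed to 50 μM compound or 0.1% DMSO. Metacaspase activity in lysates was read with fluorogenic BOC-GRR-AMC and expressed as RFU per mg protein.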

Series [12] relates to Leishmania donovani. Briefly: Induction of apoptosis in Leishmania donovani MHOM/IN/80/Dd8 promastigotes assessed as increase in meta-caspase activity at 50 uM using BOC-GRR-AMC as substrate preincubated for 1 hr followed by substrate addition and measured after 2 hrs by fluorometric assay relative to control. It counts as functional. In a few lines: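 Log-phase promastigotes treated with 50 μM for 24 and 48 h, with or without 1 h pretreatment with antipain (1 μM) or zVAD-fmk (100 μM). Vehicle control was 0.1% DMSO. Metacaspase activity in cell lysates measured with fluorogenic BOC-GRR-AMC, given as relative fluorescence units per mg protein.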

Series [13] concerns Leishmania donovani. Briefly: Induction of mitochondrial potential loss in Leishmania donovani MHOM/IN/80/Dd8 promastigotes assessed as shift in red to green fluorescence at 50 uM after 24 hrs by JC1 dye-based flow cytometry (reference value: 7.37%). Type of series: functional. The essentials: (§3)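 Exponential-phase promastigotes were incubated with 50 μM compound for 6−48 h, or 0.1% DMSO vehicle. CCCP (50 μM) served as positive control. After JC-1 staining, the red-to-green fluorescence shift was measured by flow cytometry.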

The test system of series [14] is Leishmania donovani. Briefly: Induction of mitochondrial potential loss in Leishmania donovani MHOM/IN/80/Dd8 promastigotes assessed as shift in red to green fluorescence at 50 uM after 48 hrs by JC1 dye-based flow cytometry (reference value: 7.37%). It counts as functional. The essentials:
as §3
(In general: Flow cytometry measures light scatter and fluorescence of single cells or particles in a stream.)

Series [15] has as its system Leishmania donovani. Briefly: Induction of mitochondrial membrane disruption in Leishmania donovani MHOM/IN/80/Dd8 promastigotes assessed as reduction in intracellular ATP level at 50 uM measured after 6 to 48 hrs by luciferase-based assay relative to control. Type of series: functional. In a few lines: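 Promastigotes were incubated with 0.1% DMSO or 50 μM compound for 6−48 h. Cytosolic ATP was quantified by bioluminescence assay. At least 3 independent experiments in duplicate.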

Series [16] has as its system Leishmania donovani. Briefly: Induction of reactive oxygen species generation in Leishmania donovani MHOM/IN/80/Dd8 promastigotes at 50 uM measured after 24 hrs by H2DCFDA probe-based flow cytometry (reference value: 7%). It counts as functional.
Series [17] concerns Leishmania donovani. Briefly: Induction of reactive oxygen species generation in Leishmania donovani MHOM/IN/80/Dd8 promastigotes at 50 uM measured after 48 hrs by H2DCFDA probe-based flow cytometry (reference value: 7%). It counts as functional.
Series [18] relates to Leishmania donovani. Briefly: Induction of nitric oxide generation in Leishmania donovani MHOM/IN/80/Dd8 promastigotes assessed as increase in fluorescence at 50 uM measured after 6 hrs by DAF-2DA dye-based flow cytometry relative to control. It counts as functional. The essentials:
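Log-phase promastigotes exposed to 50 μM for 6–18 h, vehicle control 0.1% DMSO, then labelled with 40 μM DAF-2DA. Fluorescence (GMFC) read by flow cytometry and expressed as fold change over vehicle. At least 3 independent experiments in duplicate.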

Series [19] in a line: Elimination rate constant in BALB/c mouse at 50 mg/kg, po administered via gavage by LC-MS/MS analysis. Type of series: ADME, organism-based. The settings on record: in vivo.
Series [20] in a line: Half life in BALB/c mouse at 50 mg/kg, po administered via gavage by LC-MS/MS analysis. Type of series: ADME, organism-based. The settings on record: in vivo.
Series [21] can be described thus: Tmax in BALB/c mouse at 50 mg/kg, po administered via gavage by LC-MS/MS analysis. Type of series: ADME, organism-based. The settings on record: in vivo.
The nature of series [22]: Apparent volume of distribution in BALB/c mouse at 50 mg/kg, po administered via gavage by LC-MS/MS analysis. It counts as ADME, organism-based. The settings on record: in vivo.

One may read the half-life as how long it takes for the measured level to halve. Broadly, the Tmax is the time at which the peak concentration occurs. Consider `Cc1cc(-c2ccc(OCCn3c([N+](=O)[O-])cnc3C)cc2)nc2ccccc12`, for which the Activity is recorded as above 62% with Leishmania donovani [1]; 81.7% in the series with Leishmania donovani [2]; 20.59% with Leishmania donovani [5]; 18.07% in the series on Leishmania donovani [6]; 44.11% with Leishmania donovani [7]; 54.18% with Leishmania donovani [13]. In addition, the Activity in the series with Leishmania donovani [14] was determined as 68.76%; in the series on Leishmania donovani [16], 41.41%; in the series on Leishmania donovani [17] it was 58.2%. For the same compound, the result in the series with Leishmania donovani [3] and in the series with Leishmania donovani [4] was inactive. The result with Leishmania donovani [8], in the series on Leishmania donovani [9] and with Leishmania donovani [10] was Active. In the series on Leishmania donovani [11], the inhibition result was “Active”. In addition, the “fold change (FC)” value was 3.8 with Leishmania donovani [12] and 1.75 in the series on Leishmania donovani [18]. In addition, the Imax in the series on Leishmania donovani [15] is recorded as above 67%. In addition, the k el in series [19] is 4.72e-05 s⁻¹. In series [20], this compound showed a half-life of 4.02 h. The Tmax in [21] amounted to 0.75 h. The “Vd(app)” value in series [22] was 15.98 L/kg.

Values taken from ChEMBL document CHEMBL4396890, “Synthesis, Biological Evaluation, Structure-Activity Relationship, and Mechanism of Action Studies of Quinoline-Metronidazole Derivatives Against Experimental Visceral Leishmaniasis” (J Med Chem, 2019).
